Screening results: PubChem, Broad Institute
This excerpt belongs to a sample that is enriched for hits.
INS-1E rescue: preserves ATP levels in cytokine-treated INS-1E cells; INS-1E cytokine-induced death, ATP luminescence, 48 h; normalised: neutral wells 0, positive control 100; protection from cytokine-induced ATP loss, % at 10 µM; 0.1% of 20,000 active;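 active means mean replicate protection from cytokine-induced ATP loss at least 50% and at least 75% of replicates each reaching 50%; inconclusive means meets only one of the two criteria, mean or replicate share; inactive means fails both the mean and replicate share criteria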
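Assay system – rat INS-1E insulinoma cell line · Quantity – 8000 cells per well · Buffer or medium – RPMI without phenol red, 5% FBS · Schedule – 48 h co-treatment, 10 min post-lysis read · Technique – luminescent ATP assay (CellTiter-Glo)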
T cruzi HTS: inhibitors of intracellular Trypanosoma cruzi. intracellular Trypanosoma cruzi in host cells, plate reader. activity score (inhibition), % at 5.01 µM. 4.9% of 22,000 active; in the data active means activity score above about 55%; inconclusive means no clear call, values can overlap the other calls;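 further: parasites and compound incubated about four days before reading; 0% = median of neutral control wells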
YB-1 expr inh: YB-1 expression inhibition | U2OS, qRT-PCR YB-1 vs CDIP delta delta Cp, 16 h; hits give high values; zero = DMSO, each unit about twofold | delta delta Cp (YB-1 minus CDIP) (concentration not given with the values) | 0.37% of 30,000 active | AID 434959;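 active means delta delta Cp rounded down to an integer at or above 3, about 3 SD of DMSO wells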;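 further: higher means less YB-1 transcript or more CDIP transcript relative to DMSO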
* hit, by the source's call; ? = inconclusive; / = no result given.

SMILES	INS-1E rescue	T cruzi HTS	YB-1 expr inh
C[C@@H]1CN([C@@H](C)CO)C(=O)c2cc(NS(C)(=O)=O)ccc2O[C@H]1CN(C)S(=O)(=O)c1cccs1	1	-6	-0.75
Cc1ccc(S(=O)(=O)N(C)C[C@H]2OCCCC[C@@H](C)Oc3ccc(NC(=O)Nc4ccc(C(F)(F)F)cc4)cc3C(=O)N([C@H](C)CO)C[C@@H]2C)cc1	-61	64*	0.086
COC(=O)c1c(C(=O)OC)c2n(c1C)CSC2	/	/	-0.2
C[C@@H]1CCCCO[C@@H](CN(C)C(=O)Nc2ccccc2)[C@@H](C)CN([C@H](C)CO)C(=O)c2cc(NS(=O)(=O)c3ccccc3)ccc2O1	8	3	-0.96
C[C@@H]1CN([C@H](C)CO)C(=O)Cc2cc(NC(=O)CCC(F)(F)F)ccc2O[C@@H]1CN(C)Cc1ccc(Oc2ccccc2)cc1	-72	63*	-0.17
C[C@@H]1CN([C@@H](C)CO)C(=O)c2cc(NC(=O)Nc3ccc(C(F)(F)F)cc3)ccc2O[C@@H]1CN(C)C(=O)Nc1ccc(F)cc1	-49	58*	-0.44
C[C@H]1CN([C@@H](C)CO)C(=O)Cc2cc(NS(=O)(=O)c3ccccc3)ccc2O[C@@H]1CN(C)Cc1ccc(Cl)c(Cl)c1	-9	65*	0.042
COc1ccc(OCC(O)Cn2nc(C)cc2C)cc1 (centres undefined)	/	/	-0.34
C[C@H](CO)N1C[C@H](C)[C@@H](CN(C)Cc2ccc(Cl)c(Cl)c2)Oc2c(NC(=O)c3ccncc3)cccc2C1=O	-14	78*	0.12
C[C@@H]1CCCCO[C@H](CN(C)C(=O)Nc2cccc3ccccc23)[C@@H](C)CN([C@H](C)CO)C(=O)c2cc(NS(=O)(=O)c3ccc(Cl)cc3)ccc2O1	-2	66*	15*
C[C@@H]1CN([C@H](C)CO)C(=O)Cc2cc(NC(=O)NC3CCCCC3)ccc2O[C@H]1CN(C)CC1CC1	5	-2	-0.064
C[C@@H]1CN([C@@H](C)CO)C(=O)c2cccc(NS(=O)(=O)c3cn(C)cn3)c2O[C@H]1CN(C)Cc1ccncc1	-2	-21	-0.14
C[C@H](CO)N1C[C@H](C)[C@H](CN(C)Cc2ccc(Oc3ccccc3)cc2)Oc2c(NC(=O)c3ccncc3)cccc2C1=O	-11	60*	-0.14
Cc1noc(C)c1NC(=O)Nc1ccc2c(c1)C(=O)N([C@H](C)CO)C[C@H](C)[C@H](CN(C)C(=O)Nc1ccc(C(F)(F)F)cc1)OCCCC[C@@H](C)O2	-2	20	0.15
COCCOC(=O)N1C(=O)[C@@]2(c3ccccc31)[C@H](C(=O)N1CCc3cc(OC)c(OC)cc3C1)[C@H]1C(=O)O[C@H](c3ccccc3)[C@H](c3ccccc3)N1[C@@H]2c1ccccc1OCCO	/	/	0.66
C[C@H](CO)N1C[C@H](C)[C@H](CN(C)C(=O)Nc2cccc3ccccc23)Oc2c(NC(=O)c3ccncc3)cccc2C1=O	1	70*	0.6
Cc1ccc(S(=O)(=O)N(C)C[C@H]2Oc3c(NC(=O)c4nc5ccccc5s4)cccc3C(=O)N([C@H](C)CO)C[C@H]2C)cc1	4	16	-0.45
CNC[C@@H]1Oc2c(NC(=O)NC(C)C)cccc2C(=O)N([C@@H](C)CO)C[C@H]1C	2	9	-0.33
CC(C)NC(=O)Nc1cccc2c1O[C@@H](CN(C)C(=O)Nc1cccc3ccccc13)[C@@H](C)CN([C@@H](C)CO)C2=O	-1	-7	-0.29
CS(=O)(=O)c1sc(NC(=O)Nc2ccc(Cl)cc2)c2c1C=CCC2	/	/	-0.41
Cc1noc(C)c1S(=O)(=O)Nc1ccc2c(c1)CC(=O)N([C@H](C)CO)C[C@H](C)[C@H](CN(C)Cc1ccc(Cl)c(Cl)c1)O2	-10	53	-0.011
C[C@H]1CN([C@@H](C)CO)C(=O)Cc2cc(NS(=O)(=O)c3ccc(Cl)cc3)ccc2O[C@H]1CN(C)Cc1ccc(Oc2ccccc2)cc1	-10	7	-0.021
C[C@@H]1CN([C@H](C)CO)C(=O)Cc2cc(NS(=O)(=O)c3ccc(Cl)cc3)ccc2O[C@H]1CN(C)Cc1ccccc1	-2	73*	0.17
COc1ccc(S(=O)(=O)Nc2ccc3c(c2)C(=O)N([C@H](C)CO)C[C@@H](C)[C@@H](CN(C)Cc2ccc(Oc4ccccc4)cc2)O3)cc1	-14	-12	-0.42
COc1ccc(C2OCC3C(c4cc(OC)c5c(c4)OCO5)OCC23)cc1OC (centres undefined)	/	/	5*
SMILES	INS-1E rescue	T cruzi HTS	YB-1 expr inh
Cc1ccc(S(=O)(=O)Nc2ccc3c(c2)C(=O)N([C@H](C)CO)C[C@H](C)[C@H](CN(C)S(=O)(=O)c2ccccc2)O3)cc1	/	74*	0.24
OC(c1nc2ccc(Cl)cc2[nH]1)C(O)c1nc2ccc(Cl)cc2[nH]1 (centres undefined)	/	/	-0.25
C[C@@H]1CN([C@H](C)CO)C(=O)c2cc(NC(=O)c3ccncc3)ccc2O[C@@H]1CN(C)Cc1ccc(-c2ccccc2)cc1	-19	4	-0.28
C[C@H](CO)N1C[C@H](C)[C@H](CN(C)Cc2ccc3c(c2)OCO3)Oc2ncc(-c3cccc(F)c3)cc2C1=O	-21	25	0.27
C[C@@H]1CN([C@H](C)CO)C(=O)c2cc(NC(=O)Nc3ccc(C(F)(F)F)cc3)ccc2O[C@H]1CN(C)Cc1ccc2c(c1)OCO2	-19	36	-0.00023
C[C@@H]1CN([C@H](C)CO)C(=O)c2cccc(NC(=O)c3ccncc3)c2O[C@H]1CN(C)Cc1ccc(C(=O)O)cc1	1	-10	-0.28
C[C@H]1CN([C@@H](C)CO)C(=O)c2cccc(NC(=O)c3ccncc3)c2O[C@H]1CN(C)Cc1ccc(-c2ccccc2)cc1	-10	72*	0.16
C[C@H]1CN([C@@H](C)CO)C(=O)Cc2cc(NS(=O)(=O)c3ccccc3)ccc2O[C@@H]1CN(C)S(=O)(=O)c1ccc(Cl)cc1	6	5	-0.26
O=C(CSc1nnc(COc2ccccc2)o1)Nc1ccccc1	/	/	0.16
Cc1noc(C)c1NC(=O)Nc1cccc2c1O[C@@H](CN(C)C(=O)Nc1ccc3c(c1)OCO3)[C@H](C)CN([C@@H](C)CO)C2=O	10	-21	-0.21
C[C@H]1CN([C@@H](C)CO)C(=O)c2cc(NS(=O)(=O)c3ccc(Cl)cc3)ccc2O[C@H]1CN(C)S(=O)(=O)c1ccc(Cl)cc1	/	44*	-0.52
C[C@@H]1CN([C@H](C)CO)C(=O)Cc2cc(NC(=O)Nc3ccc4c(c3)OCO4)ccc2O[C@H]1CN(C)Cc1ccc(-c2ccccc2)cc1	-35	72*	-0.35
C[C@H](CO)N1C[C@H](C)[C@H](CN(C)Cc2ccc(C(F)(F)F)cc2)Oc2ccc(NC(=O)Cn3cnnn3)cc2C1=O	-2	-13	-0.17
C[C@@H]1CN([C@@H](C)CO)C(=O)c2cccc(NC(=O)c3ccncc3)c2O[C@@H]1CN(C)CC1CCCCC1	-4	-3	0.28
C[C@H](CO)N1C[C@H](C)[C@H](CN(C)Cc2ccc(Oc3ccccc3)cc2)Oc2ccc(NC(=O)Cc3cn(C)c4ccccc34)cc2CC1=O	-23	19	-0.08
